In ChEMBL document CHEMBL1641473, “Synthesis, structure, theoretical and experimental in vitro antioxidant/pharmacological properties of α-aryl, N-alkyl nitrones, as potential agents for the treatment of cerebral ischemia” (2011):

How the values were obtained:
Assay type in all cases: functional
[1] = Antioxidant activity assessed as trolox equivalents of peroxyl radical scavenging activity by ORAC assay
Outline: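 Fluorescein (70 nM) with 2,2'-azobis(2-methylpropionamidine) dihydrochloride (12 mM) and antioxidant in 75 mM phosphate buffer pH 7.4 at 37 °C. Fluorescence recorded every minute for 98 min. Net AUC taken against the blank and plotted against concentration; slope divided by the slope of the Trolox curve from the same assay. Duplicate wells, at least three independent assays.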

[2] = system: Mus musculus; test: Neuroprotective activity in NMRI mouse assessed as protection against t-BHP-induced lethality at 150 mg/kg, ip after 30 mins relative to control; conditions: route intraperitoneal
[3] = system: SH-SY5Y; test: Neuroprotective activity against rotenone/oligomycin-A-induced death in human SH-SY5Y cells assessed as protective effect at 1 uM after 2 hrs by MTT assay
Outline: (§1)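 Human SH-SY5Y neuroblastoma cells, low passage (<13), grown in 1:1 Ham's F-12/EMEM with 10% heat-inactivated FBS. Seeded at 1×10⁵ cells/well and treated before confluence in EMEM with 1% FBS. Insult was 30 µM rotenone plus 10 µM oligomycin-A for 24 h. Viability read by MTT (2 h, 37 °C, dark), then lysis and absorbance at 540 nm.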

[4] = system: Radical scavenging activity; test: Antioxidant activity of the compound assessed as DPPH radical scavenging activity at 0.5 mM after 2 hrs
Outline: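 DPPH radical mixed with nitrone and held 2 h at room temperature in the dark. DPPH absorbance read at 517 nm. RSA% = 100 × (A0 − Ai)/A0, with A0 and Ai the absorbance without and with nitrone. Quadruplicate wells, at least three independent runs; mean ± SEM.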

[5] = Antioxidant activity assessed as hydroxyl radical scavenging activity at 50 uM after 2 hrs by benzoic acid method
Outline: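 Hydroxyl radical from a Fenton reaction (Fe2+ plus H2O2 10 mmol) hydroxylates benzoate to fluorescent hydroxybenzoates. Incubation 2 h at 37 °C with or without nitrone; fluorescence read at excitation 305 nm, emission 407 nm. RSA% relative to no-nitrone control. Quadruplicate wells, at least three independent runs; mean ± SEM.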

[6] = system: SH-SY5Y; test: Neuroprotective activity against rotenone/oligomycin-A-induced death in human SH-SY5Y cells assessed as increase of cell viability at 1 uM after 2 hrs by MTT assay; outline: as §1
[7] = system: Radical scavenging activity; test: Antioxidant activity of the compound assessed as DPPH radical scavenging activity at 15 mM after 2 hrs
Outline: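 DPPH radical added to test compound; mixture kept 2 h at room temperature in the dark, then absorbance read at 517 nm. RSA% = 100×(A0−Ai)/A0, where A0 and Ai are DPPH absorbance without and with compound. Quadruplicate wells, at least three independent runs; mean ± SEM.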

[8] = system: SH-SY5Y; test: Neuroprotective activity against rotenone/oligomycin-A-induced death in human SH-SY5Y cells assessed as protective effect at 10 nM after 2 hrs by MTT assay; outline: as §1
[9] = system: SH-SY5Y; test: Neuroprotective activity against rotenone/oligomycin-A-induced death in human SH-SY5Y cells assessed as increase of cell viability at 10 nM after 2 hrs by MTT assay; outline: as §1
[10] = system: SH-SY5Y; test: Neuroprotective activity against rotenone/oligomycin-A-induced death in human SH-SY5Y cells assessed as increase of cell viability at 1 mM after 2 hrs by MTT assay; outline: as §1
[11] = system: SH-SY5Y; test: Neuroprotective activity against rotenone/oligomycin-A-induced death in human SH-SY5Y cells assessed as protective effect at 1 mM after 2 hrs by MTT assay; outline: as §1

SMILES | Activity (Trolox equivalents) [1] | Activity [2] [%] | Activity [3] [%] | Activity [4] [%] | Activity [5] [%] | Activity [6] [%] | Activity [7] [%] | Activity [8] [%] | Activity [9] [%] | Activity [10] [%] | Activity [11] [%]
COc1cc(Br)c(/C=[N+](\[O-])Cc2ccccc2)cc1O | 7.36 | 111 | 8.7 | 25.9 | 94.6 | 64.2 |  |  |  |  | 
COc1cc(/C=C/C(=O)CC(=O)/C=C/c2ccc(O)c(OC)c2)ccc1O [CURCUMIN] |  | 106 |  |  | 96.8 |  | 35 |  |  |  | 
COc1cc(Br)c(/C=[N+](\[O-])C(C)(C)C)cc1O | 5.58 | 87 | 11 | 31.1 | 96.3 | 65 |  |  |  |  | 
CC(C)(C)/[N+]([O-])=C/c1c[nH]c2ccccc12 | 3.69 | 60 | 8 | 1.2 |  | 64.1 |  |  |  |  | 
COc1ccc2[nH]cc(CCNC(C)=O)c2c1 [MELATONIN] |  |  |  |  |  |  |  | 17 | 59 |  | 
CC(=O)N[C@@H](CS)C(=O)O [ACETYLCYSTEINE] |  |  |  |  |  |  |  |  |  | 63.1 | 25
COc1cc(/C=[N+](\[O-])Cc2ccccc2)ccc1O | 2.93 |  | 16.9 | 88.2 | 96.9 | 63.9 |  |  |  |  | 
CC(C)(C)/[N+]([O-])=C/c1ccccc1 | 0 | 73 | 18.6 | 1.4 | 94.9 | 69.6 |  |  |  |  | 
COc1cc(Br)c(/C=[N+](\[O-])Cc2ccccc2)cc1OC | 0.03 | 116 | 3 | 0.2 | 95.1 | 65.3 |  |  |  |  | 
[O-]/[N+](=C\c1ccccc1)Cc1ccccc1 | 0.01 | 111 | 18.4 | 0.6 | 95.7 | 70.8 |  |  |  |  | 
Cc1c(C)c2c(c(C)c1O)CCC(C)(C(=O)O)O2 (stereo not drawn) | 1 |  |  |  | 94.3 |  |  |  |  |  | 
COc1cc(/C=[N+](\[O-])Cc2ccccc2)c(Br)cc1O | 6.4 |  | 13.4 | 40.7 | 95.7 | 62.8 |  |  |  |  | 
C/[N+]([O-])=C/c1ccccc1 | 0 |  | 18.7 | 0.8 | 95.3 | 64.7 |  |  |  |  | 
COc1cc(/C=[N+](/C)[O-])ccc1O | 3.35 |  |  | 87.6 | 96.5 |  |  |  |  |  | 
COc1ccc2c(c1)cc(/C=[N+](\[O-])C(C)(C)C)n2C | 7.98 | 50 | 4.4 | 4.8 |  | 62.8 |  |  |  |  | 
O=c1c(O)c(-c2ccc(O)c(O)c2)oc2cc(O)cc(O)c12 | 10.5 |  |  |  | 96.6 |  | 94.2 |  |  |  | 
COc1cc(Br)c(/C=[N+](\[O-])C(C)(C)C)cc1OC | 0.03 | 70 | 0 | 0.8 | 96.3 | 63.1 |  |  |  |  | 
CC(C)(C)/[N+]([O-])=C/c1cccnc1Cl | 0.01 | 74 | 0 | 1.6 | 94.9 | 61.4 |  |  |  |  | 
CC(C)(C)/[N+]([O-])=C/c1cccnc1Br | 0.01 | 76 | 24 | 3.9 | 95.1 | 60.1 |  |  |  |  | 
